From ChEMBL document CHEMBL1139268, “Camphor sulfonamide derivatives as novel, potent and selective CXCR3 antagonists” (Bioorg Med Chem Lett, 2009)
In brackets after ≈: the same amount, converted by molar mass.

Tests used:
[1] = Permeability across artificial membrane; assay type: ADME; settings: PAMPA; read-out: permeability
[2] = Volume of distribution at steady state in rat a 1.1 mg/kg, iv and 2.0 mg/kg, po; assay type: ADME, organism-based; settings: in vivo, read-out: Vdss
[3] = molecular target: T1, C-X-C chemokine receptor type 3 (Homo sapiens, UniProt P49682); assay: Antagonist activity at human recombinant CXCR3 receptor expressed in CHO-K1 cells assessed as human IP10-induced calcium flux by FLIPR assay; assay type: functional, cell-based
T1 sequence (P49682 whole entry): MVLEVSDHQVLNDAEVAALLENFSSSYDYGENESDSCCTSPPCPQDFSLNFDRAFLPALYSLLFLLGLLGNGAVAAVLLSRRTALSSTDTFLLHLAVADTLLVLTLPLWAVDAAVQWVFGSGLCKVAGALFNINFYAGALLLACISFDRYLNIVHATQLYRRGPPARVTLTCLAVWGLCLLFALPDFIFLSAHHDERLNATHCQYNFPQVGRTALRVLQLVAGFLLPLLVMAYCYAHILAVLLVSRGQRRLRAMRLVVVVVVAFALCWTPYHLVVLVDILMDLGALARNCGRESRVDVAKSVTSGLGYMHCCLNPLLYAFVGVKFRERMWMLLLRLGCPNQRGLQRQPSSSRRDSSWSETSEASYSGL

[4] = Oral bioavailability in rat at 2.0 mg/kg; assay type: ADME, organism-based; settings: in vivo
[5] = molecular target: T2, C-X-C chemokine receptor type 3 (Mus musculus, UniProt O88410); assay: Antagonist activity at mouse recombinant CXCR3 expressed in human U2OS cells; assay type: functional, cell-based
T2 sequence (O88410 whole entry): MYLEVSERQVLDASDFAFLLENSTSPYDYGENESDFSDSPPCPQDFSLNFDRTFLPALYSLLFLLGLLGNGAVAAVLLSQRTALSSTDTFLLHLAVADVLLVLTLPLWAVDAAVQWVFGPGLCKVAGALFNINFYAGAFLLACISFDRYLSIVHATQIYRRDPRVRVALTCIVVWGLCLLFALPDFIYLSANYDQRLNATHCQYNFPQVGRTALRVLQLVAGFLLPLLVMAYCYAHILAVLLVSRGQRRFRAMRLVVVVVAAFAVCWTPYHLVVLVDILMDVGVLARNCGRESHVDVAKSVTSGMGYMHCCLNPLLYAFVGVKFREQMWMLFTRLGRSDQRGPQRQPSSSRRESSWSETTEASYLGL
Outline: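 Human U2OS cells were transiently transduced with a mixture of recombinant BacMam viruses, one expressing murine CXCR3 and one expressing chimeric G-protein Gqi5.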

[6] = molecular target: Voltage-gated inwardly rectifying potassium channel KCNH2 (Homo sapiens, UniProt Q12809); assay: Binding affinity to human ERG
Chain of Voltage-gated inwardly rectifying potassium channel KCNH2 (Q12809 whole entry): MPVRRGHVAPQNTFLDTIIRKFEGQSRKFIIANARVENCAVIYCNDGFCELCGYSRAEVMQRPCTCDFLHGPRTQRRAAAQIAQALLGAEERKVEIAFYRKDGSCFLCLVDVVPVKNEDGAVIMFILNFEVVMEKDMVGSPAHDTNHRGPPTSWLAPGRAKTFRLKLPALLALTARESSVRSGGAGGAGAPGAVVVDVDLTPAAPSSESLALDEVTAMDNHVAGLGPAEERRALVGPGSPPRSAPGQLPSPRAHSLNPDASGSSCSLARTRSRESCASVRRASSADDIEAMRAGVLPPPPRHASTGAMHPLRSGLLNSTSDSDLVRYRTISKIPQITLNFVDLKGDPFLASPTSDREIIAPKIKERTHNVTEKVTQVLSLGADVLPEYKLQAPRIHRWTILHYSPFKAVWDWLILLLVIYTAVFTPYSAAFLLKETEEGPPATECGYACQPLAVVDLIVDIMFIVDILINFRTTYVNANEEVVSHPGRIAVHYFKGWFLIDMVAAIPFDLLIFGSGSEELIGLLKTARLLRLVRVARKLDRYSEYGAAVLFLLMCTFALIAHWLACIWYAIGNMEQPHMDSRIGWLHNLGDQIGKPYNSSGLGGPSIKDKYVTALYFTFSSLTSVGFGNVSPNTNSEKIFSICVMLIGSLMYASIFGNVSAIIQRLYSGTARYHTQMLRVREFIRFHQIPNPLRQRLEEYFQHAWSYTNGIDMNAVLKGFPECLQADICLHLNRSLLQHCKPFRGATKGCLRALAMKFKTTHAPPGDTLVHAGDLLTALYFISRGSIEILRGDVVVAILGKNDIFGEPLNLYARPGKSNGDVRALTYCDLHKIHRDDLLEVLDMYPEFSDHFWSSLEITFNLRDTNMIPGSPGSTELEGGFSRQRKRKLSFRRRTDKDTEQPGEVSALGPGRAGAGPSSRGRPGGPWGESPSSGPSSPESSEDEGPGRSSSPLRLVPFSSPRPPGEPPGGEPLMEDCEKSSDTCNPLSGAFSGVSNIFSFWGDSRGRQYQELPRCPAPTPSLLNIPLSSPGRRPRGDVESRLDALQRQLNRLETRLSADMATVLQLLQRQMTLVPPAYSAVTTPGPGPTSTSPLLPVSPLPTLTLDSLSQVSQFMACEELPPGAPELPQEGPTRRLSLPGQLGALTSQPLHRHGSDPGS

Rattus norvegicus = assay: Half life in rat at 1.1 mg/kg, iv and 2.0 mg/kg, po; assay type: ADME, organism-based; settings: in vivo
[7] = Clearance in rat at 1.1 mg/kg, iv and 2.0 mg/kg, po; assay type: ADME, organism-based; settings: in vivo
Cytochrome P450 1A2 = molecular target: T3, Cytochrome P450 1A2 (Homo sapiens, UniProt P05177); assay: Inhibition of CYP1A2; assay type: ADME
T3 sequence (P05177 whole entry): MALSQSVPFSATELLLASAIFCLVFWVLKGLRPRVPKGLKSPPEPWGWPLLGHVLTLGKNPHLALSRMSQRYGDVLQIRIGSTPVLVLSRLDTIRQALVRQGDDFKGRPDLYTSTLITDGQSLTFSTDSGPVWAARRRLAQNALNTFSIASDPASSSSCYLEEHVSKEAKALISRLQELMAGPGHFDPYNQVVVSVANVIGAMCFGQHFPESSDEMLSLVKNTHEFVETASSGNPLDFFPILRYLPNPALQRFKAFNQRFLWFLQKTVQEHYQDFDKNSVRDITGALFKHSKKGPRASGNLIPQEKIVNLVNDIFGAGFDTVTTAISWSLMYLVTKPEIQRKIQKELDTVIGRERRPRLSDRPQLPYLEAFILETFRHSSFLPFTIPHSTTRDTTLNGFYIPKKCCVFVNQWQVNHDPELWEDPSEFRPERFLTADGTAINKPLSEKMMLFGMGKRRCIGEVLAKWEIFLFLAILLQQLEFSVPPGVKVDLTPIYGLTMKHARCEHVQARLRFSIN

[8] = Aqueous solubility of the compound; assay type: physicochemical; settings: buffer
Cytochrome P450 3A4 [9] = molecular target: T4, Cytochrome P450 3A4 (Homo sapiens, UniProt P08684); assay: Inhibition of CYP3A4 red; assay type: ADME
T4 sequence (P08684 whole entry): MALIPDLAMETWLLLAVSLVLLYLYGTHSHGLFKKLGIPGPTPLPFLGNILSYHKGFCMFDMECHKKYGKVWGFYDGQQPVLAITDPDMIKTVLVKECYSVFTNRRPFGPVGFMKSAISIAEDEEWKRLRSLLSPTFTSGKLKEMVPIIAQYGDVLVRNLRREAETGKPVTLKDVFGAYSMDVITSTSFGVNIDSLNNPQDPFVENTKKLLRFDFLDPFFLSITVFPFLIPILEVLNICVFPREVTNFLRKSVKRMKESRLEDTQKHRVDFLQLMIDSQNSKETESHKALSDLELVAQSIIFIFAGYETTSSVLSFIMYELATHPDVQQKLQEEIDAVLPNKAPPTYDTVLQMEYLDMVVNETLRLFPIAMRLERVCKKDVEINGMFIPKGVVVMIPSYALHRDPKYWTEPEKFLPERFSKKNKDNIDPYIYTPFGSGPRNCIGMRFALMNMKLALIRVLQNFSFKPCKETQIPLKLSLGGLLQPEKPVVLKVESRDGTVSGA

[10] = molecular target: T1, C-X-C chemokine receptor type 3; assay: Antagonist activity at human recombinant CXCR3 receptor assessed as human IP10-induced calcium mobilization by FLIPR assay; assay type: functional; settings: read-out: pA2 (converted)
Cytochrome P450 2C19 = Cytochrome P450 2C19 (Homo sapiens, UniProt P33261); assay: Inhibition of CYP2C19; assay type: ADME
Chain of Cytochrome P450 2C19 (P33261 whole entry): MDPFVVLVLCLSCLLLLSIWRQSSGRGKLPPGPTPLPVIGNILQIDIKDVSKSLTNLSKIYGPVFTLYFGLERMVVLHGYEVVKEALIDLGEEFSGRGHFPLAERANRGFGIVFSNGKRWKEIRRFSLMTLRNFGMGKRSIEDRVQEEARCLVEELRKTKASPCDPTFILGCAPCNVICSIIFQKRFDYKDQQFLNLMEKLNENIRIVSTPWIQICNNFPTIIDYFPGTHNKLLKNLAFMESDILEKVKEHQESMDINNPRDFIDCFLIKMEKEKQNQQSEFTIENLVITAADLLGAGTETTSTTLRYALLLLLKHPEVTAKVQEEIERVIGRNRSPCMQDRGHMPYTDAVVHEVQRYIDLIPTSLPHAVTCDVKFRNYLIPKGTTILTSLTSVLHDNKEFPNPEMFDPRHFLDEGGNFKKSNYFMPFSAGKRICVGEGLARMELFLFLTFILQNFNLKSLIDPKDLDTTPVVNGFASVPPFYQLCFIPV

Cytochrome P450 2C9 = Cytochrome P450 2C9 (Homo sapiens, UniProt P11712); assay: Inhibition of CYP2C9; assay type: ADME
Chain of Cytochrome P450 2C9 (P11712 whole entry): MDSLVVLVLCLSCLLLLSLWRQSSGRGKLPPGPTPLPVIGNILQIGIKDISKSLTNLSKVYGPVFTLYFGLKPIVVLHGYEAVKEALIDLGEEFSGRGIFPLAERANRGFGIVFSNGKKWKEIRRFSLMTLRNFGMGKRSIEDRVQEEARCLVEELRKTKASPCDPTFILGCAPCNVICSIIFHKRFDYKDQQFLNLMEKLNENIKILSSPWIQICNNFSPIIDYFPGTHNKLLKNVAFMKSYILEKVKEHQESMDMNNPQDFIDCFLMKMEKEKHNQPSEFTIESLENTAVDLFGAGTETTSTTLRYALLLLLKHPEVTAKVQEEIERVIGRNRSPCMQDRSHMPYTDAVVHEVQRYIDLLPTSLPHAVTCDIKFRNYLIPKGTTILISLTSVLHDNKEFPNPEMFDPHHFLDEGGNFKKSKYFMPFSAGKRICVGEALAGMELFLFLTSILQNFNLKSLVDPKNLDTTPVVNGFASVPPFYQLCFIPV

Cytochrome P450 3A4 [11] = molecular target: T4, Cytochrome P450 3A4; assay: Inhibition of CYP3A4 green; assay type: ADME
Cytochrome P450 2D6 = Cytochrome P450 2D6 (Homo sapiens, UniProt P10635); assay: Inhibition of CYP2D6; assay type: ADME
Chain of Cytochrome P450 2D6 (P10635 whole entry): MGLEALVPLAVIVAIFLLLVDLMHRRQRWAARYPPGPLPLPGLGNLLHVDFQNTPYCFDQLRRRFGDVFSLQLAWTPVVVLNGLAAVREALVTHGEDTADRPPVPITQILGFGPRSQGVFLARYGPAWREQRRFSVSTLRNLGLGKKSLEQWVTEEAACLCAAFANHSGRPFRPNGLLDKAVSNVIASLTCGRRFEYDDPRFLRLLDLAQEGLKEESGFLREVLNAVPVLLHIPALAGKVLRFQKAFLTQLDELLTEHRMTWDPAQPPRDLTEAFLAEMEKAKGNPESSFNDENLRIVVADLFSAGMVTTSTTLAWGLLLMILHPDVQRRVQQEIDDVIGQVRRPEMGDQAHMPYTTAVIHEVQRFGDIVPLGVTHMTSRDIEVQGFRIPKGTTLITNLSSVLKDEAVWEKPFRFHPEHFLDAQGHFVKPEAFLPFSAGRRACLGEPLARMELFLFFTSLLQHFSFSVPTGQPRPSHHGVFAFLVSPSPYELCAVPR

| SMILES | Papp [1] | Vd [2] | IC50 [3] | bioavailability [4] | IC50 [5] | IC50 [6] | t1/2 (Rattus norvegicus) | clearance [7] | IC50 (Cytochrome P450 1A2) | solubility [8] | IC50 (Cytochrome P450 3A4 [9]) | Kb [10] | IC50 (Cytochrome P450 2C19) | IC50 (Cytochrome P450 2C9) | IC50 (Cytochrome P450 3A4 [11]) | IC50 (Cytochrome P450 2D6) |
| --- | --- | --- | --- | --- | --- | --- | --- | --- | --- | --- | --- | --- | --- | --- | --- | --- |
| C[C@H]1CN(S(=O)(=O)C[C@]23CC[C@H](CC2=O)C3(C)C)CCN1c1ncc(C(F)(F)F)cc1F | 35.2 ×10⁻⁶ cm/s | 2.2 L/kg | 79.4 nM | 8% | 501 nM | > 63000 nM | 30 min | 108 mL/min/kg | 160 nM | 4 µg/mL (≈ 8.38 µM) | 320 nM | 25.1 nM | – | – | – | – |
| C[C@H]1CN(S(=O)(=O)C[C@]23CC[C@H](C[C@@H]2O)C3(C)C)CCN1c1ncc(C(F)(F)F)cc1F | – | – | 31.6 nM | – | 200 nM | – | – | – | > 25000 nM | – | > 25000 nM | 20 nM | 4000 nM | 4000 nM | 13600 nM | > 25000 nM |
